Source: ChEMBL document CHEMBL1926615, “1,2,3-Triazole tethered β-lactam-chalcone bifunctional hybrids: synthesis and anticancer evaluation” (Eur J Med Chem, 2012)

Key:
Format in all cases: functional
PC-3 = experiment: Growth inhibition of human PC3 cells at 1 uM after 48 hrs by SRB assay; conditions: PC-3, 48 h, read-out: GI
Procedure, shortened: (§1)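 Sulforhodamine B readout at 540 nm after 48 h exposure of cells seeded at 1×10⁵ cells/ml and pre-grown 24 h in RPMI-1640 with 10% fetal calf serum (37 °C, 5% CO2). Compounds diluted in medium from DMSO stocks.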

A549 = experiment: Growth inhibition of human A549 cells at 1 uM after 48 hrs by SRB assay; conditions: A549, 48 h, read-out: GI; procedure, shortened: as §1
Caco-2 = experiment: Growth inhibition of human Caco2 cells at 20 uM after 48 hrs by SRB assay; conditions: Caco-2, 48 h, read-out: GI
Procedure, shortened: (§2)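 Cells grown in RPMI-1640 (2 mM glutamine, pH 7.4, 10% fetal calf serum, penicillin/streptomycin) at 37 °C, 5% CO2, 90% RH. Seeded as suspension of 1 x 10^5 cells/ml, grown 24 h, then test solutions (from DMSO stocks diluted in medium with gentamycin) added for 48 h. Fixed with TCA at 4 °C 1 h, SRB stained, dye dissolved in Tris-HCl pH 10.4, OD 540 nm. Percent growth inhibition computed versus untreated growth after blank subtraction.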

THP-1 = experiment: Growth inhibition of human THP1 cells at 20 uM after 48 hrs by SRB assay; conditions: THP-1, 48 h, read-out: GI; procedure, shortened: as §2

`CO[C@@]12[C@H](COC(N)=O)C3=C(C(=O)C(C)=C(N)C3=O)N1C[C@@H]1N[C@@H]12` [MITOMYCIN] was tested, and the inhibition of growth at 1 µM (PC-3) was 60%.

`CC(=O)O[C@H]1C(=O)[C@@]2(C)[C@H]([C@H](OC(=O)c3ccccc3)[C@]3(O)C[C@H](OC(=O)[C@H](O)[C@@H](NC(=O)c4ccccc4)c4ccccc4)C(C)=C1C3(C)C)[C@]1(OC(C)=O)CO[C@@H]1C[C@@H]2O` [PACLITAXEL] gave an inhibition of growth at 1 µM (A549) of 69%.

`O=c1[nH]cc(F)c(=O)[nH]1` [FLUOROURACIL] gave an inhibition of growth at 20 µM (Caco-2) of 68% and an inhibition of growth at 20 µM (THP-1) of 70%.
